Results published in ChEMBL document CHEMBL1143122, “Novel analogs of D-e-MAPP and B13. Part 1: synthesis and evaluation as potential anticancer agents” (Bioorg Med Chem, 2008).

What was measured:
LOX IMVI = test: Antiproliferative activity against human LOXIMVI cells after 48 hrs; format: functional
How it was run: (§1)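 NCI 60-cell screen. Cells were grown in RPMI 1640 with 5% FBS and 2 mM L-glutamine, then plated at 5,000–40,000 cells/well according to doubling time and preincubated for 24 h at 37 °C in 5% CO2. Compounds were dissolved in DMSO at 400× the top final concentration and tested at five 10-fold dilutions from 10−4 to 10−8 M for 48 h. Growth was read spectrophotometrically; GI50 is 50% net protein reduction.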

Malme-3M = test: Antiproliferative activity against human MALME3M cells after 48 hrs; format: functional; how it was run: as §1
M14 = test: Antiproliferative activity against human M14 cells after 48 hrs; format: functional; conditions: M14, 48 h; how it was run: as §1
SK-MEL-2 = test: Antiproliferative activity against human SKMEL2 cells after 48 hrs; format: functional; conditions: SK-MEL-2, 48 h; how it was run: as §1
SK-MEL-28 = test: Antiproliferative activity against human SKMEL28 cells after 48 hrs; format: functional; conditions: SK-MEL-28, 48 h; how it was run: as §1
UACC-257 = test: Antiproliferative activity against human UACC257 cells after 48 hrs; format: functional; conditions: UACC-257, 48 h
How it was run: (§2)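 NCI 60-cell-line screen. Lines grown in RPMI 1640 with 5% fetal bovine serum and 2 mM L-glutamine, plated at 5,000–40,000 cells/well according to doubling time, left 24 h at 37 °C in 5% CO2. Drug stocks in DMSO at 400-fold the top final concentration. Five 10-fold dilutions, 10−4 to 10−8 M, incubated 48 h. Growth read spectrophotometrically as net protein; GI50 taken as 50% reduction.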

UACC-62 = test: Antiproliferative activity against human UACC62 cells after 48 hrs; format: functional; conditions: UACC-62, 48 h; how it was run: as §2
OVCAR-3 = test: Antiproliferative activity against human OVCAR-3 cells after 48 hrs; format: functional; conditions: OVCAR-3, 48 h; how it was run: as §1
OVCAR-4 = test: Antiproliferative activity against human OVCAR4 cells after 48 hrs; format: functional; conditions: OVCAR-4, 48 h; how it was run: as §1
OVCAR-5 = test: Antiproliferative activity against human OVCAR5 cells after 48 hrs; format: functional; conditions: OVCAR-5, 48 h; how it was run: as §1
OVCAR-8 = test: Antiproliferative activity against human OVCAR8 cells after 48 hrs; format: functional; conditions: OVCAR-8, 48 h; how it was run: as §1
A498 = test: Antiproliferative activity against human A498 cells after 48 hrs; format: functional; conditions: A498, 48 h; how it was run: as §1
ACHN = test: Antiproliferative activity against human ACHN cells after 48 hrs; format: functional; how it was run: as §1
RXF 393 = test: Antiproliferative activity against human RXF393 cells after 48 hrs; format: functional; conditions: RXF 393, 48 h; how it was run: as §1
MDA-MB-231 = test: Antiproliferative activity against human MDA-MB-231 cells after 48 hrs; format: functional; conditions: MDA-MB-231, 48 h; how it was run: as §1
MDA-MB-435 = test: Antiproliferative activity against human MDA-MB-435 cells after 48 hrs; format: functional; conditions: Homo sapiens, MDA-MB-435, 48 h; how it was run: as §1
HOP-92 = test: Antiproliferative activity against human HOP92 cells after 48 hrs; format: functional; conditions: HOP-92, 48 h; how it was run: as §1
NCI-H522 = test: Antiproliferative activity against human NCI-H522 cells after 48 hrs; format: functional; conditions: NCI-H522, 48 h; how it was run: as §1
HCT-116 = test: Antiproliferative activity against human HCT116 cells after 48 hrs; format: functional; conditions: HCT-116, 48 h; how it was run: as §1
HCT-15 = test: Antiproliferative activity against human HCT15 cells after 48 hrs; format: functional; conditions: Homo sapiens, HCT-15, 48 h; how it was run: as §1
KM12 = test: Antiproliferative activity against human KM12 cells after 48 hrs; format: functional; conditions: Homo sapiens, KM12, 48 h; how it was run: as §1
SF-539 = test: Antiproliferative activity against human SF539 cells after 48 hrs; format: functional; conditions: SF-539, 48 h; how it was run: as §1
SNB-19 = test: Antiproliferative activity against human SNB19 cells after 48 hrs; format: functional; conditions: SNB-19, 48 h; how it was run: as §1
MCF7 = test: Antiproliferative activity against human MCF7 cells after 48 hrs; format: functional, cell-based; conditions: MCF7, 48 h
[1] = Antiproliferative activity against human HL60(TB) cells after 48 hrs; format: functional, HL-60(TB); conditions: HL-60, 48 h
How it was run: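 NCI 60-line panel screen: cells grown in RPMI 1640 with 5% fetal bovine serum and 2 mM L-glutamine, plated at 5,000–40,000 cells/well by doubling time, and preincubated 24 h at 37 °C in 5% CO2. Drugs were solubilised in DMSO at 400-fold the final maximum and tested at five 10-fold dilutions from 10−4 to 10−8 M for 48 h. Net protein was read spectrophotometrically, and the concentration giving 50% reduction was reported as log10 GI50.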

K562 = test: Antiproliferative activity against human K562 cells after 48 hrs; format: functional; conditions: K562, 48 h; how it was run: as §1
MOLT-4 = test: Antiproliferative activity against human MOLT4 cells after 48 hrs; format: functional; conditions: MOLT-4, 48 h; how it was run: as §1
RPMI-8226 = test: Antiproliferative activity against human RPMI8226 cells after 48 hrs; format: functional; conditions: RPMI-8226, 48 h; how it was run: as §1
A549 = test: Antiproliferative activity against human A549 cells after 48 hrs; format: functional; conditions: A549, 48 h; how it was run: as §1
[2] = read-out: Log LC50 (the source's name) (converted)

Question: Which results are given for `CCCCCCCCCCCCCCN[C@@H](CO)Cc1ccccc1`?
Answer: GI50 (LOX IMVI): 1.58 µM; LC50 (LOX IMVI): 5.75 µM; TGI (LOX IMVI; read-out: Log TGI (converted)): 3.02 µM; GI50 (Malme-3M): 2 µM; LC50 (Malme-3M): 6.31 µM; TGI (Malme-3M; read-out: Log TGI (converted)): 3.55 µM; GI50 (M14): 2.24 µM; LC50 (M14): 6.76 µM; TGI (M14; read-out: Log TGI (converted)): 3.89 µM; GI50 (SK-MEL-2): 2.69 µM; LC50 (SK-MEL-2): > 100 µM; TGI (SK-MEL-2; read-out: Log TGI (converted)): 5.5 µM; GI50 (SK-MEL-28): 1.91 µM; LC50 (SK-MEL-28): 6.31 µM; TGI (SK-MEL-28; read-out: Log TGI (converted)): 3.47 µM; GI50 (UACC-257): 2.09 µM; CC50 (UACC-257; [2]): 17.8 µM; TGI (UACC-257; read-out: Log TGI (converted)): 4.79 µM; GI50 (UACC-62): 2 µM; LC50 (UACC-62): 7.94 µM; TGI (UACC-62; read-out: Log TGI (converted)): 3.98 µM; GI50 (OVCAR-3): 1.66 µM; LC50 (OVCAR-3): 5.5 µM; TGI (OVCAR-3; read-out: Log TGI (converted)): 3.02 µM; GI50 (OVCAR-4): 1.91 µM; LC50 (OVCAR-4): 6.31 µM; TGI (OVCAR-4; read-out: Log TGI (converted)): 3.47 µM; GI50 (OVCAR-5): 2.4 µM; CC50 (OVCAR-5; [2]): 15.8 µM; TGI (OVCAR-5; read-out: Log TGI (converted)): 5.5 µM; GI50 (OVCAR-8): 1.91 µM; TGI (OVCAR-8; read-out: Log TGI (converted)): 3.8 µM; GI50 (A498): 14.5 µM; CC50 (A498; [2]): 52.5 µM; TGI (A498; read-out: Log TGI (converted)): 27.5 µM; GI50 (ACHN): 1.7 µM; CC50 (ACHN; [2]): 5.89 µM; TGI (ACHN; read-out: Log TGI (converted)): 3.16 µM; GI50 (RXF 393): 1.7 µM; CC50 (RXF 393; [2]): 6.92 µM; TGI (RXF 393; read-out: Log TGI (converted)): 3.47 µM; GI50 (MDA-MB-231): 2 µM; LC50 (50% lethal concentration) (MDA-MB-231): 6.61 µM; TGI (MDA-MB-231; read-out: Log TGI (converted)): 3.63 µM; GI50 (MDA-MB-435): 1.74 µM; LC50 (MDA-MB-435): 5.62 µM; TGI (MDA-MB-435; read-out: Log TGI (converted)): 3.16 µM; GI50 (HOP-92): 1.23 µM; LC50 (HOP-92): 6.46 µM; TGI (HOP-92; read-out: Log TGI (converted)): 2.82 µM; GI50 (NCI-H522): 2.09 µM; TGI (NCI-H522; read-out: Log TGI (converted)): 3.98 µM; GI50 (HCT-116): 2.04 µM; LC50 (HCT-116): 6.76 µM; TGI (HCT-116; read-out: Log TGI (converted)): 3.72 µM; GI50 (HCT-15): 1.7 µM; LC50 (HCT-15): 5.89 µM; TGI (HCT-15; read-out: Log TGI (converted)): 3.16 µM; GI50 (KM12): 1.86 µM; CC50 (KM12; [2]): 6.17 µM; TGI (KM12; read-out: Log TGI (converted)): 3.39 µM; GI50 (SF-539): 1.7 µM; LC50 (SF-539): 6.76 µM; TGI (SF-539; read-out: Log TGI (converted)): 3.39 µM; GI50 (SNB-19): 1.7 µM; CC50 (SNB-19; [2]): 5.89 µM; TGI (SNB-19; read-out: Log TGI (converted)): 3.16 µM; GI50 (MCF7): 1.74 µM; LC50 (MCF7): 6.03 µM; TGI (MCF7; read-out: Log TGI (converted)): 3.24 µM; GI50 [1]: 1.78 µM; LC50 [1]: 9.33 µM; TGI ([1]; read-out: Log TGI (converted)): 4.07 µM; GI50 (K562): 1.82 µM; LC50 (K562): 9.33 µM; TGI (K562; read-out: Log TGI (converted)): 4.07 µM; GI50 (MOLT-4): 2.04 µM; LC50 (MOLT-4): 9.33 µM; TGI (MOLT-4; read-out: Log TGI (converted)): 4.37 µM; GI50 (RPMI-8226): 1.55 µM; CC50 (RPMI-8226; [2]): 7.41 µM; TGI (RPMI-8226; read-out: Log TGI (converted)): 3.39 µM; GI50 (A549): 2.04 µM; CC50 (A549; [2]): 26.3 µM; TGI (A549; read-out: Log TGI (converted)): 4.68 µM
